Data on six compounds can be found in ChEMBL document CHEMBL4321882, “α-Helix-Mimicking Sulfono-γ-AApeptide Inhibitors for p53-MDM2/MDMX Protein-Protein Interactions” (J Med Chem, 2020).

Series [1] in a line: Enzymatic stability assessed as pronase (unknown origin)-mediated compound hydrolysis at pH 7.8 at 0.1 mg/ml incubated for 24 hrs by HPLC-MS analysis. The format is ADME. The note with it: buffer, pH 7.8, 24 h. The method in brief: (§1)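 Compound (0.1 mg/mL) was incubated with 0.1 mg/mL α-chymotrypsin or pronase in 100 mM ammonium bicarbonate, pH 7.8, at 37 °C for 24 h. Mixtures were concentrated by speed vacuum to remove water and buffer salt. Residual compound was then analysed by HPLC-MS.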

Series [2] can be described thus: Enzymatic stability assessed as alpha-chymotrypsin (unknown origin)-mediated compound hydrolysis at pH 7.8 at 0.1 mg/ml incubated for 24 hrs by HPLC-MS analysis. In kind it is ADME. The note with it: human, buffer, pH 7.8, 24 h. The method in brief:
as §1

Series [3] has as its target Cellular tumor antigen p53 (Homo sapiens) (UniProt P04637). In words: Activation of p53 in human U2OS cells cotransfected with BP100-luc and CMV-lacZ gene assessed as lacZ gene expression at 30 uM incubated for 18 hrs by p53-dependent luciferase transcriptional activation assay. In kind it is cell-based. Put shortly:
(§2)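 U2OS cells stably carrying the p53-responsive BP100-luc reporter and a CMV-lacZ control were seeded at 100,000 per well 24 h before dosing at 30 μM. Lysates were assayed for luciferase and β-gal activity. […] Each value is the average of at least three measurements, with standard deviation.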

The target in series [4] is T1, E3 ubiquitin-protein ligase Mdm2 (Homo sapiens, UniProt Q00987). In words: Binding affinity to human MDM2 expressed in Escherichia coli expression system by using (FITC)-labeled p53 peptide based fluorescence polarization competitive assay. For orientation: In fluorescence polarisation assays a small probe gives low polarisation when free and higher when bound to something large.
Target sequence in this assay (Q00987 whole entry): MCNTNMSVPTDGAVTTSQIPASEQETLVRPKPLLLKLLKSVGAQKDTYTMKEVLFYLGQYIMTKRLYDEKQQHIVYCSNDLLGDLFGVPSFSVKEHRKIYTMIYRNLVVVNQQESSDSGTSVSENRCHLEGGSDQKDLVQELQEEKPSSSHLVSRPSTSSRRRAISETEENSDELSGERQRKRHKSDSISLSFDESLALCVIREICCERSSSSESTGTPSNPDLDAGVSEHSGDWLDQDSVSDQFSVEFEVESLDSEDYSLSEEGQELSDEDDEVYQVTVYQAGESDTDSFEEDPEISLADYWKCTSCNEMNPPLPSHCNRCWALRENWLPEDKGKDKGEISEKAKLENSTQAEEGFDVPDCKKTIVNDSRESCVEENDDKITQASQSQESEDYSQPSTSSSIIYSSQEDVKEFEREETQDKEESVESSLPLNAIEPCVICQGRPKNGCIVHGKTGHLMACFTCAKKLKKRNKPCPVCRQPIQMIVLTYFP

Series [5] deals with T1, E3 ubiquitin-protein ligase Mdm2. Kind of series: Potency index, ratio of p53 IC50 to test compound IC50 for binding affinity to human MDM2 expressed in Escherichia coli expression system by using (FITC)-labeled p53 peptide based fluorescence polarization competitive assay.
Target sequence in this assay (Q00987 whole entry, looked up): as the sequence (Q00987 whole entry) above
Series [6] has as its target Cellular tumor antigen p53 (Homo sapiens) (UniProt P04637). In words: Activation of p53 in human U2OS cells cotransfected with BP100-luc and CMV-lacZ gene assessed as luciferase gene expression at 30 uM incubated for 18 hrs by p53-dependent luciferase transcriptional activation assay. The format is cell-based. The method in brief: as §2
For a further series, the target named is T2, Protein Mdm4 (Homo sapiens, UniProt O15151).
T2 sequence (O15151 whole entry): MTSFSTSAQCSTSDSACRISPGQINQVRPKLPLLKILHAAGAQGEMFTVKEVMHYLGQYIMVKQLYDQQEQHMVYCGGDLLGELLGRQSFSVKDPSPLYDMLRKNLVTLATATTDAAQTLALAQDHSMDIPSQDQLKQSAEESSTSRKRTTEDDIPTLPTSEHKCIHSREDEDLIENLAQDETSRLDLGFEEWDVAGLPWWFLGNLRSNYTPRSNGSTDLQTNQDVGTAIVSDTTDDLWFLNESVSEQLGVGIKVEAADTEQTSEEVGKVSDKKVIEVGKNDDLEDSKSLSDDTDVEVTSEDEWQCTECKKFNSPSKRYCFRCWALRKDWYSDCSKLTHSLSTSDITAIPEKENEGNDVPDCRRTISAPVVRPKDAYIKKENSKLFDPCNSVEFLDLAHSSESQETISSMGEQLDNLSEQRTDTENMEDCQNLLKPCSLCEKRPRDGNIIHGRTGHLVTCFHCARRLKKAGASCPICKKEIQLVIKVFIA
In words: Binding affinity to MDMX (unknown origin) by using (FITC)-labeled p53 peptide based fluorescence polarization competitive assay.

Series [7] relates to HCT-116. In words: Antiproliferative activity against human HCT116 cells expressing wild-type p53 assessed as reduction in cell viability at 200 uM incubated for 48 hrs by MTT assay. In general terms: Formazan colour is commonly taken as a measure of viable cells.
Series [8] concerns the target T3, Tumour suppressor p53/oncoprotein Mdm2 (Homo sapiens) (UniProt P04637+Q00987). Kind of series: Inhibition of MDM2/p53 interaction in human U2OS cells assessed as increase in MDM2 level at 30 uM incubated for 16 hrs by Western blot analysis. In kind it is cell-based. Put shortly:
(§3)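 Exponentially growing U2OS cells were treated at 30 μM for 16 h, then lysed in RIPA with 1 mM PMSF and protease inhibitors. Lysates were resolved by SDS-PAGE and blotted. Blots were blocked in PBS with 5% milk and 0.1% Tween 20.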
(A western blot detects proteins with antibodies after separation by electrophoresis.)

The target in series [9] is T3, Tumour suppressor p53/oncoprotein Mdm2 (Homo sapiens). Kind of series: Inhibition of MDM2/p53 interaction in human U2OS cells assessed as increase in p53 level at 30 uM incubated for 16 hrs by Western blot analysis. The format is cell-based. Put shortly: as §3
For series [10], the system named is HCT-116. Kind of series: Antiproliferative activity against human HCT116 cells harboring p53 deletion mutant assessed as reduction in cell viability at 200 uM incubated for 48 hrs by MTT assay.
Series [11] has as its target T3, Tumour suppressor p53/oncoprotein Mdm2 (Homo sapiens). Kind of series: Inhibition of MDM2/p53 interaction in human U2OS cells assessed as increase in p21 level at 30 uM incubated for 16 hrs by Western blot analysis. The format is cell-based. The method in brief:
as §3

Series [12] has as its target T1, E3 ubiquitin-protein ligase Mdm2. Kind of series: Binding affinity to human MDM2 (17-125 residues) by NMR spectroscopic analysis. Put shortly: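 Uniformly 15N/13C-labelled human MDM2 residues 17–125 was analysed free and with ligand. Sensitivity-enhanced 1H–15N HSQC and 3D HNCA spectra were recorded for resonance assignment. Buffer was 50 mM sodium phosphate, 100 NaCl, 1 mM EDTA, 0.02% sodium azide and 2 mM DTT, pH 6.8, with 10% D2O.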
Target sequence in this assay (Q00987 whole entry, looked up): as the sequence (Q00987 whole entry) above

For series [13] the target is unchanged. In words: Potency index, ratio of p53 binding affinity to compound binding affinity to human MDM2 (17-125 residues) by NMR spectroscopic analysis.
Target sequence in this assay (Q00987 whole entry, looked up): as the sequence (Q00987 whole entry) above

Molecules are shown by their SMILES. Activity calls are given as the source filed them. No cut-off for these calls is given here.

Usually Kd stands for the free concentration of one partner at which half of the binding sites on the other are occupied at equilibrium, for simple one-to-one binding. Low values mean higher affinity, high ones lower affinity. In general, IC50 refers to the point on the concentration scale where inhibition reaches its midpoint.

T3 sequence (P04637 whole entry, looked up): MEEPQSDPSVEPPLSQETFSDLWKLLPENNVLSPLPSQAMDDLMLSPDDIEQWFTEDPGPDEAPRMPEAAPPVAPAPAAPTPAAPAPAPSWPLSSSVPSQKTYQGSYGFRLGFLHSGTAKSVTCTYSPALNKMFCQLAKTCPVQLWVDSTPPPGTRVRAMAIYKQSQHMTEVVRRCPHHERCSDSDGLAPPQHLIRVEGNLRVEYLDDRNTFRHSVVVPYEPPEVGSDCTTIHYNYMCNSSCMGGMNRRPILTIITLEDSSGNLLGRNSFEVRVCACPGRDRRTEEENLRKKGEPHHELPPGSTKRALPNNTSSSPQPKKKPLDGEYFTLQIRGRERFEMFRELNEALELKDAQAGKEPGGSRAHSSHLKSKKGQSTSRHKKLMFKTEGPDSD
T3 sequence (Q00987 whole entry, looked up): as the sequence (Q00987 whole entry) above
Sequence of Cellular tumor antigen p53 (Homo sapiens) (P04637 whole entry, looked up): as the sequence (P04637 whole entry, looked up) above

As for `CC(=O)N[C@@H](CC(C)C)CN(CC(=O)N[C@@H](Cc1ccccc1)CN(CC(=O)N[C@@H](CCC(=O)O)CN(CC(=O)N[C@@H](Cc1c[nH]c2ccccc12)CN(CC(=O)N[C@@H](CCCCN)CN(CC(=O)N[C@@H](CC(C)C)CN(CC(=O)N[C@@H](C)CN(CC(N)=O)S(C)(=O)=O)S(=O)(=O)CC(C)C)S(C)(=O)=O)S(C)(=O)=O)S(C)(=O)=O)S(C)(=O)=O)S(=O)(=O)c1ccc(Cl)cc1`, the Stability result in [1] and in [2] was “Stable” in each case. Further, the outcome in [3] was inactive. Besides, the Kd in [4] is 57 nM; at Protein Mdm4 it was 370 nM. Besides, the IC50 amounted to 2800 nM in series [4] (read-out: IC50) and 6 µM at Protein Mdm4. For the same compound, the Ratio IC50 in series [5] worked out at 1.5. Also, in series [6], the result was Active.

`CC(=O)N[C@@H](CC(C)C)CN(CC(=O)N[C@@H](Cc1ccccc1)CN(CC(=O)N[C@@H](CCC(=O)O)CN1CC(=O)N[C@@H](Cc2c[nH]c3ccccc23)CN(S(C)(=O)=O)CC(=O)N[C@@H](CCCCN)CN(CC(=O)N[C@@H](CC(C)C)CN(CC(=O)N[C@@H](C)CN(CC(N)=O)S(C)(=O)=O)S(=O)(=O)CC(C)C)S(=O)(=O)CCCC/C=C/CCCCS1(=O)=O)S(C)(=O)=O)S(=O)(=O)c1ccc(Cl)cc1`: the Stability result in series [1] and in series [2] was “Stable” throughout. For the same compound, the IC50 in [4] (read-out: IC50) stood at 1900 nM; at Protein Mdm4 it was 3.9 µM. In addition, the inhibition entry (in the series with HCT-116 [7]; in [8]; in series [9]; in series [11]) was “Active” in each case. The Activity in [6] amounted to 70%. Moreover, the result in the series with HCT-116 [10] was Active.

With `CC(=O)N[C@@H](CC(C)C)CN(CC(=O)N[C@@H](Cc1ccccc1)CN(CC(=O)N[C@@H](CCC(=O)O)CN1CC(=O)N[C@@H](Cc2c[nH]c3ccccc23)CN(S(C)(=O)=O)CC(=O)N[C@@H](CCCCN)CN(CC(=O)N[C@@H](CC(C)C)CN(CC(=O)N[C@@H](C)CN(CC(N)=O)S(C)(=O)=O)S(=O)(=O)CC(C)C)S(=O)(=O)CC/C=C/CCCCS1(=O)=O)S(C)(=O)=O)S(=O)(=O)c1ccc(Cl)cc1`, the Stability entry in series [1] and in [2] was “Stable” each time. Also, the figures for the 50% inhibitory concentration (IC50) (in [4] (read-out: IC50); on Protein Mdm4) were 3600 nM and 6.6 µM, respectively. Further, the inhibition entry in series [8], in series [9] and in series [11] was “Active” throughout. For the same compound, the Activity in series [6] worked out at 25%.

Regarding `CC(=O)N[C@@H](CC(C)C)CN(CC(=O)N[C@@H](Cc1ccccc1)CN(CC(=O)N[C@@H](CCC(=O)O)CN(CC(=O)N[C@@H](C)CN(CC(=O)N[C@@H](CCCCN)CN(CC(=O)N[C@@H](CC(C)C)CN(CC(=O)N[C@@H](C)CN(CC(N)=O)S(C)(=O)=O)S(=O)(=O)CC(C)C)S(C)(=O)=O)S(C)(=O)=O)S(C)(=O)=O)S(C)(=O)=O)S(=O)(=O)c1ccc(Cl)cc1`, in series [4], the IC50 entry is given as “Not Active”.

Consider `CC(=O)N[C@@H](CC(C)C)CN(CC(=O)N[C@@H](Cc1ccccc1)CN(CC(=O)N[C@@H](CCC(=O)O)CN(CC(=O)N[C@@H](Cc1c[nH]c2ccccc12)CN(CC(=O)N[C@@H](CCCCN)CN(CC(=O)N[C@@H](CC1CCCCC1)CN(CC(=O)N[C@@H](C)CN(CC(N)=O)S(C)(=O)=O)S(=O)(=O)CC(C)C)S(C)(=O)=O)S(C)(=O)=O)S(C)(=O)=O)S(C)(=O)=O)S(=O)(=O)c1ccc(Cl)cc1`, for which the Stability entry in series [1] and in series [2] was “Stable” throughout.

Regarding `CC(=O)N[C@@H](CC(C)C)CN(CC(=O)N[C@@H](Cc1ccccc1)CN(CC(=O)N[C@@H](CCC(=O)O)CN(CC(=O)N[C@@H](Cc1c[nH]c2ccccc12)CN(CC(=O)N[C@@H](CCCCN)CN(CC(=O)N[C@@H](CC1CCC1)CN(CC(=O)N[C@@H](C)CN(CC(N)=O)S(C)(=O)=O)S(=O)(=O)CC(C)C)S(C)(=O)=O)S(C)(=O)=O)S(C)(=O)=O)S(C)(=O)=O)S(=O)(=O)c1ccc(Cl)cc1`, the Stability entry in [1] and in series [2] was “Stable” each time. The result in series [3] was inactive. For the same compound, the Kd in series [4] was determined as 26 nM; at Protein Mdm4, 221 nM. Further, the IC50 is 891 nM in series [4] (read-out: IC50) and 3.6 µM on Protein Mdm4. In the series with HCT-116 [7], the inhibition result was “Active”. Also, the outcome (in series [12]; in [6]; in the series with HCT-116 [10]) was Active. The Ratio in series [13] stood at 10.
